Consider four compounds from ChEMBL document CHEMBL1158454, “Discovery of a potent and orally active hedgehog pathway antagonist (IPI-926)” (J Med Chem, 2009).

Data set [1] concerns Mus musculus. Briefly: (§1) Antitumor activity against Ptc+/- Hic+/- mouse B837Tx cells allografted in NOD/SCID mouse assessed as tumor-free interval on 21 days post treatment at 40 mg/kg, po administered daily for 21 days. It is filed as functional. A digest of the protocol: (§2)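 NOD/SCID mice given 1 × 10^6 B837Tx cells in the right hind flank. Once tumors reached about 100-200 mm³, N=10/group were gavaged daily for 21 days. Vehicle: 30% (w/w) HPBCD in 0.1 M citrate phosphate buffer, pH 3, dosing solutions 5-10 mg/mL. Tumors measured in two perpendicular dimensions by caliper 3 times weekly. Regrowth monitored over a 21-day post-treatment phase.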

The test system of data set [2] is Mus musculus. Nature of the data set: Antitumor activity against Ptc+/- Hic+/- mouse B837Tx cells allografted in NOD/SCID mouse assessed as effect on recurrence rate on post treatment at 40 mg/kg, po administered daily for 21 days. It is filed as functional, organism-based. Details: dose 40 mg/kg. A digest of the protocol: as §2
The subject of data set [3] is Mus musculus. Nature of the data set: (§3) Antitumor activity against Ptc+/- Hic+/- mouse B837Tx cells allografted in NOD/SCID mouse assessed as median time to unmeasurable tumor volume at 40 mg/kg, po administered daily for 21 days. The class given is functional. A digest of the protocol: as §2
A short description of data set [4]: as §1. The class given is functional. In outline:
as §2

Data set [5] is described as follows: Elimination half life in CD1 mouse at 1 mg/kg, iv. The conditions noted are these: in vivo, read-out: beta t1/2 (converted). Also noted: dose 1 mg/kg, route intravenous. The class given is ADME, organism-based. A digest of the protocol:
(§4)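 Plasma sampled at 0.083-24 h (T_last 24 h), protein-precipitated with acetonitrile containing jervine internal standard, and quantified by LC/MS/MS. Parameters taken from the concentration-time profile.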

The target of a further data set is Protein smoothened (Homo sapiens, UniProt Q99835). Nature of the data set: Inhibition of human recombinant SMO expressed in mouse C3H10T1/2 cells assessed as inhibition of association of BODIPY-cyclopamine. It is filed as cell-based, C3H 10T1/2.
Sequence of Protein smoothened (Q99835 whole entry): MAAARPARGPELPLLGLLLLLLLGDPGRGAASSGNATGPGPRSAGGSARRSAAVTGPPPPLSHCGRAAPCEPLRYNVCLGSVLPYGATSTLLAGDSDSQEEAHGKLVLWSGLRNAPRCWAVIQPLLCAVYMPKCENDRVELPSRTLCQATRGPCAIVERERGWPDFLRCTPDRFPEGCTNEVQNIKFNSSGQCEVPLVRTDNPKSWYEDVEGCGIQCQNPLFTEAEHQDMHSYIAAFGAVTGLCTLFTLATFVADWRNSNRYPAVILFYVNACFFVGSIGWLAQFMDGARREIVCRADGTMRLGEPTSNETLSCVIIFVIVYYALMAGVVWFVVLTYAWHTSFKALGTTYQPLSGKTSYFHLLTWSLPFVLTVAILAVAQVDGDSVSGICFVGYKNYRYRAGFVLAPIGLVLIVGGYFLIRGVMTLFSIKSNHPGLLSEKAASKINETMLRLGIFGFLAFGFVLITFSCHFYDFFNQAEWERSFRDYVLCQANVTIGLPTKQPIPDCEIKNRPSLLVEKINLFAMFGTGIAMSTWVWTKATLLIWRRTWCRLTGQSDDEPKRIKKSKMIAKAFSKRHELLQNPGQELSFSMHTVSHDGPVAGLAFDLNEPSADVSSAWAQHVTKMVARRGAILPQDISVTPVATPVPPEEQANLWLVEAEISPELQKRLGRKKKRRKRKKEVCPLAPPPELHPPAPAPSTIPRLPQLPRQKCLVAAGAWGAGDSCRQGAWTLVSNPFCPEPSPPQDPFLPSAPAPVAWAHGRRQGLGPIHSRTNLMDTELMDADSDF
Data set [6] is described as follows: Plasma clearance in Beagle dog at 1 mg/kg, iv. It is filed as ADME, organism-based, Canis lupus familiaris. Also noted: dose 1 mg/kg, route intravenous. A digest of the protocol:
as §4

A short description of data set [7]: Oral bioavailability in Sprague-Dawley rat at 5 mg/kg. The conditions noted are these: in vivo. The class given is ADME, organism-based.
The nature of data set [8]: Elimination half life in Beagle dog at 1 mg/kg, iv. The class given is ADME, organism-based, Canis lupus familiaris. Details: dose 1 mg/kg, route intravenous. The conditions noted are these: in vivo, read-out: beta t1/2 (converted). In outline:
as §4

Data set [9] can be described thus: Plasma clearance in cynomolgus monkey at 1 mg/kg, iv. Details: dose 1 mg/kg, route intravenous. It is filed as ADME, organism-based, Macaca fascicularis. A digest of the protocol:
as §4

The nature of data set [10]: Inhibition of HedgeHog pathway in mouse C3H10T1/2 cells assessed as inhibition of 20-(S)-hydroxysterol/22-(S)-hydroxysterol-induced osteoblastic differentiation after 72 hrs by alkaline phosphatase assay. The conditions noted are these: C3H 10T1/2, 72 h.
Data set [11] is described as follows: Toxicity in po dosed Ptc+/- Hic+/- mouse B837Tx cells allografted NOD/SCID mouse assessed as maximum tolerated dose after 5 days. The conditions noted are these: in vivo. It is filed as organism-based. In outline:
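Tumor-bearing immunocompromised mice received repeat oral dosing for 5 days. MTD was defined as the dose tolerated by all animals (N = 3).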

Data set [12] can be described thus: Elimination half life in Sprague-Dawley rat at 1 mg/kg, iv. The class given is ADME, organism-based. Details: dose 1 mg/kg, route intravenous. The conditions noted are these: in vivo, read-out: beta t1/2 (converted). In outline: as §4
Data set [13] in a line: Oral bioavailability in Beagle dog at 4 mg/kg. It is filed as ADME, organism-based, Canis lupus familiaris. The conditions noted are these: in vivo.
Data set [14] is described as follows: Plasma clearance in CD1 mouse at 1 mg/kg, iv. The class given is ADME, organism-based. Details: dose 1 mg/kg, route intravenous. In outline:
as §4

The nature of data set [15]: as §3. It is filed as functional. In outline: as §2
Data set [16] can be described thus: Oral bioavailability in CD1 mouse at 5 mg/kg. It is filed as ADME, organism-based. The conditions noted are these: in vivo.
Data set [17] is described as follows: Volume of distribution in CD1 mouse at 1 mg/kg, iv. The class given is ADME, organism-based. Details: dose 1 mg/kg, route intravenous. The conditions noted are these: in vivo. A digest of the protocol: as §4
The next data set is described as follows: in vitro. The conditions noted are these: human.
A short description of data set [18]: Volume of distribution in Sprague-Dawley rat at 1 mg/kg, iv. It is filed as ADME, organism-based. Details: dose 1 mg/kg, route intravenous. The conditions noted are these: in vivo. A digest of the protocol: as §4
Data set [19] can be described thus: Oral bioavailability in cynomolgus monkey at 4 mg/kg. It is filed as ADME, organism-based, Macaca fascicularis. The conditions noted are these: in vivo.
Data set [20] can be described thus: Plasma clearance in Sprague-Dawley rat at 1 mg/kg, iv. It is filed as ADME, organism-based. Details: dose 1 mg/kg, route intravenous. A digest of the protocol: as §4
Data set [21] is described as follows: Elimination half life in cynomolgus monkey at 1 mg/kg, iv. The class given is ADME, organism-based, Macaca fascicularis. Details: dose 1 mg/kg, route intravenous. The conditions noted are these: in vivo, read-out: beta t1/2 (converted). In outline:
as §4

The nature of data set [22]: Volume of distribution in Beagle dog at 1 mg/kg, iv. It is filed as ADME, organism-based, Canis lupus familiaris. Also noted: dose 1 mg/kg, route intravenous. The conditions noted are these: in vivo. In outline: as §4
The nature of data set [23]: Antitumor activity against Ptc+/- Hic+/- mouse B837Tx cells allografted in NOD/SCID mouse assessed as median time to unmeasurable tumor volume at 80 mg/kg, po administered daily for 21 days. The class given is functional. A digest of the protocol: as §2
Data set [24] is described as follows: Volume of distribution in cynomolgus monkey at 1 mg/kg, iv. Also noted: dose 1 mg/kg, route intravenous. The class given is ADME, organism-based, Macaca fascicularis. The conditions noted are these: in vivo. In outline: as §4
Data set [25] in a line: Antitumor activity against Ptc+/- Hic+/- mouse B837Tx cells allografted in NOD/SCID mouse assessed as tumor-free interval on 21 days post treatment at 80 mg/kg, po administered daily for 21 days. The class given is functional. In outline:
as §2

Data set [26] can be described thus: Antitumor activity against Ptc+/- Hic+/- mouse B837Tx cells allografted in NOD/SCID mouse assessed as tumor-free interval on 21 days post treatment at 30 mg/kg, po administered daily for 21 days. It is filed as functional. In outline: as §2
Data set [27] in a line: Antitumor activity against Ptc+/- Hic+/- mouse B837Tx cells allografted in NOD/SCID mouse assessed as median time to unmeasurable tumor volume at 30 mg/kg, po administered daily for 21 days. The class given is functional. A digest of the protocol: as §2

The source made the active and inactive calls.

With `CC1=C2C[C@H]3[C@@H](CC=C4C[C@@H](O)CC[C@@]43C)[C@@H]2CC[C@]12O[C@@H]1C[C@H](C)CN[C@H]1[C@H]2C`, the result in the data set on Mus musculus [1], with Mus musculus [2] and in the data set with Mus musculus [3] was inactive.
As a reminder, the IC50 is the point on the concentration scale where inhibition reaches its midpoint. Broadly, the clearance is the rate of elimination divided by the concentration. As usually defined, the bioavailability is dose-corrected exposure relative to a reference, in per cent. The EC50 is the concentration at which the effect is half-maximal. In general, MTD refers to the largest dose that counted as tolerated. Usually Vd stands for the apparent volume that relates the amount in the body to the concentration in plasma or blood. In the case of `CC1=C2C[C@H]3[C@@H](CC[C@@H]4C[C@H](NS(C)(=O)=O)CC[C@@]43C)[C@@H]2CC[C@@]2(C1)O[C@@H]1C[C@H](C)CN[C@H]1[C@H]2C` [PATIDEGIB], the Activity turned out to be 21 days in [4] and 9 days in data set [15]. For the same compound, the half-life in data set [5] was 10.5 h; in data set [8] it was 15.5 h; in data set [12], more than 24 h; in data set [21] it was 8.2 h. For the same compound, the IC50 on Protein smoothened came to 1.4 nM. For the same compound, the clearance was 11 mL/min/kg in [6], 15 mL/min/kg in data set [9], 12.3 mL/min/kg in [14] and 3.5 mL/min/kg in data set [20]. The bioavailability in data set [7] was found to be 100%; in [13], 50%; in [16], 100%; in data set [19], 74%. In addition, in the data set on Mus musculus [2], the outcome was Active. Further, in data set [10], the EC50 amounted to 7 nM. Moreover, the MTD at 120 h in [11] is 40 mg/kg. Besides, the results for the Vd in data set [17], in data set [18] and in [22] were 11 L/kg, 30 L/kg and 15.3 L/kg, respectively. The half-life at 0.5 µM in “in vitro” (microsomes) is 1.42 h.
Regarding `CC1=C2C[C@H]3[C@@H](CC[C@@H]4Cc5[nH]ncc5C[C@@]43C)[C@@H]2CC[C@@]2(C1)O[C@@H]1C[C@H](C)CN[C@H]1[C@H]2C`, the Activity in data set [23] stood at 9 days; in data set [25], 19 days. The volume of distribution (Vd) in data set [24] was 13 L/kg; in data set [17], 9 L/kg; in data set [18] it was 13 L/kg; in data set [22], 6 L/kg. The half-life in data set [5] is 3 h; in data set [8] it was 6.8 h; in data set [12], 1.2 h; in data set [21] it was 5.6 h. The clearance in data set [6] is 10 mL/min/kg; in data set [9], 30 mL/min/kg; in data set [14], 33.3 mL/min/kg; in data set [20], 125 mL/min/kg. The bioavailability is 34% in [7], 73% in data set [13], 52% in data set [16] and 84% in data set [19]. Further, the concentration for a half-maximal effect (EC50) in data set [10] is 13 nM. The MTD at 120 h in [11] turned out to be 80 mg/kg. This compound also returned a half-life at 0.5 µM in the data set “in vitro” (liver microsomes) of 2 h.
Regarding `CC1=C2C[C@H]3[C@@H](CC[C@@H]4CNC(=O)CC[C@@]43C)[C@@H]2CC[C@@]2(C1)O[C@@H]1C[C@H](C)CN[C@H]1[C@H]2C`, the Vd in data set [24] is 4.3 L/kg; in data set [17], 2 L/kg; in data set [18], 4.9 L/kg; in data set [22], 3 L/kg. In addition, the half-life was 3 h in data set [5], 6.5 h in data set [8], 5.4 h in [12] and 3.8 h in data set [21]. Also, the clearance in [6] is 5.5 mL/min/kg; in data set [9], 13.3 mL/min/kg; in [14], 8.33 mL/min/kg; in data set [20], 10.5 mL/min/kg. Also, the bioavailability in [7] was found to be 100%; in data set [13], 97%; in data set [16], 100%; in data set [19] it was 100%. Besides, the Activity is 10 days in data set [26] and 9 days in [27]. Besides, the concentration for a half-maximal effect (EC50) in data set [10] turned out to be 25 nM. The maximum tolerated dose (MTD) at 120 h in data set [11] came to 30 mg/kg. Besides, the half-life at 0.5 µM in “in vitro” (microsomes) stood at 1.08 h.
